Measurements published in ChEMBL document CHEMBL1128362, “Structure-activity relationships of 9-alkyladenine and ribose-modified adenosine derivatives at rat A3 adenosine receptors” (J Med Chem, 1995).
Several values for one entry are separate records, joined by “and”; a condition that tells them apart may be missing. Identical values can stand only once. Activity calls are given as the source filed them. The rule behind the calls is not given here.

Columns and labels:
[1] = target: T1, Adenosine receptor A3 (Rattus norvegicus) (UniProt P28647); experiment: Ratio of the concentration (40 uM) effecting adenylyl cyclase and binding affinity against rat brain Adenosine A3 receptor
T1 sequence (whole entry): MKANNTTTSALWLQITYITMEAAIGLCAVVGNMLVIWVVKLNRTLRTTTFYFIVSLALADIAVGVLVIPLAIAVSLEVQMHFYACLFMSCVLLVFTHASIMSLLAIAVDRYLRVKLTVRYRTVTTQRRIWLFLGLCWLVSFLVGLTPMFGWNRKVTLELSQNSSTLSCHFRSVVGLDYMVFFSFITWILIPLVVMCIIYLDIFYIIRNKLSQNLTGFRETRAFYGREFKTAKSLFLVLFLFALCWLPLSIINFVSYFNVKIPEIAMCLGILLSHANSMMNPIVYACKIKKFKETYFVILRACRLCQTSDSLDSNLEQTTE
Procedure, shortened: (§1)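 This ratio is the adenylyl cyclase test concentration (20, 40 or 100 µM) divided by the A3 Ki. The Ki came from [125I]AB-MECA displacement in membranes of CHO cells expressing rat A3 receptor.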

[2] = target: T1, Adenosine receptor A3 (Rattus norvegicus); experiment: Ability to inhibit the adenylyl cyclase in CHO cells stably transfected with rat Adenosine A3 receptor at the dose of 40(uM); assay type: cell-based
Procedure, shortened: (§2)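 Adenylyl cyclase activity measured in membranes of CHO cells stably transfected with rat brain A3 receptor, following an earlier published method. […] Untransfected CHO cell membranes served as the control.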

[3] = target: Adenosine receptors; A1 & A3 (Rattus norvegicus) (UniProt P25099+P28647); experiment: Ratio of the binding affinities against rat brain A1 and A3 receptors, KiA1/KiA3.
[4] = target: Adenosine receptor A2a and A3 (Rattus norvegicus) (UniProt P30543+P28647); experiment: Ratio of the binding affinities against rat brain A2a and A3 receptors, KiA2a/KiA3.
Sequence of Adenosine receptor A2a and A3 (Rattus norvegicus) (P30543 whole entry, looked up, one chain of several): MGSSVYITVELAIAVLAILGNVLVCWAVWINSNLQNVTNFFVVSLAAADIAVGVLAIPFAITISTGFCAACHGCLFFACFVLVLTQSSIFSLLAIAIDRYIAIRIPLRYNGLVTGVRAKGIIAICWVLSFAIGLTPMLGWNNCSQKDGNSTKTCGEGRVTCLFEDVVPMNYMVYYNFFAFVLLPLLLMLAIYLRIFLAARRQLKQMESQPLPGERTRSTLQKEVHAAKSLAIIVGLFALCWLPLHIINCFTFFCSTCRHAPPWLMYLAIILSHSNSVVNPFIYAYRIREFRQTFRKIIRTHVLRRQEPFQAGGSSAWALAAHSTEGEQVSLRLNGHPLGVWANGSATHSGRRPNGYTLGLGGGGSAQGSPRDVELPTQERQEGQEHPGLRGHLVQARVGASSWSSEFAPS

[5] = target: T1, Adenosine receptor A3 (Rattus norvegicus); experiment: Ratio of the concentration (100 uM) effecting adenylyl cyclase and binding affinity against rat brain A3 receptors.; procedure, shortened: as §1
[6] = target: T1, Adenosine receptor A3 (Rattus norvegicus); experiment: Ability to inhibit the adenylyl cyclase in CHO cells stably transfected with rat Adenosine A3 receptor at the concentration of 100 uM; assay type: cell-based; procedure, shortened: as §2
[7] = target: Adenosine receptor A2a (Rattus norvegicus) (UniProt P30543); experiment: Binding affinity against Adenosine A2A receptor from rat brain; set-up: concentration or dose not given beside the values; settings: concentration not given here
Sequence of Adenosine receptor A2a (Rattus norvegicus) (P30543 whole entry): as the sequence (P30543 whole entry, looked up, one chain of several) above
Procedure, shortened: (§3)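 Rat A1 receptors came from cerebral cortical membranes with [3H]R-PIA, and rat A2a receptors came from striatal membranes with [3H]CGS 21680. Membranes were pretreated with adenosine deaminase (2 U/mL) for 30 min at 37 °C. Nonspecific binding was defined by 2-chloroadenosine at 10 µM (A1) and 200 µM (A2a).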

[8] = target: T1, Adenosine receptor A3 (Rattus norvegicus); experiment: Agonist elicited inhibition of adenylyl cyclase via rat Adenosine A3 receptor in transfected CHO cells and effect on IB-MECA was determined from dose response curves at the concentration of 40(uM); assay type: functional, cell-based
Procedure, shortened: (§4)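 CHO cell membranes stably transfected with rat A3 receptor were used to test for antagonism. Adenylyl cyclase inhibition was elicited by the A3 agonist IB-MECA across a dose-response curve, and test agent at 40 or 100 µM was checked for reversal of the agonist-induced inhibition. The cyclase measurement followed a previously described method.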

[9] = target: T1, Adenosine receptor A3 (Rattus norvegicus); experiment: Inhibition of Adenosine A3 receptor from rat brain; settings: concentration not given here
Procedure, shortened: (§5)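 Rat brain A3 receptor was stably expressed in CHO cell membranes and labelled with [125I]AB-MECA at 0.3 nM final, in 50 mM Tris/10 mM MgCl2/1 mM EDTA, pH 8.26. Inhibitors were in DMSO, at no more than 2% final. Incubation was 1 h at 37 °C in duplicate, ended by filtration. Nonspecific binding was defined by 200 µM NECA.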

[10] = target: T1, Adenosine receptor A3 (Rattus norvegicus); experiment: Ability to inhibit the adenylyl cyclase in CHO cells stably transfected with rat Adenosine A3 receptor at the concentration of 40(uM); assay type: cell-based; procedure, shortened: as §2
Adenosine receptor A2a = Adenosine receptor A2a (Rattus norvegicus, UniProt P30543); experiment: Binding affinity against adenosine A2A receptor from rat brain.
Sequence of Adenosine receptor A2a (P30543 whole entry): as the sequence (P30543 whole entry, looked up, one chain of several) above

Adenosine receptor A1 = target: T2, Adenosine receptor A1 (Rattus norvegicus, UniProt P25099); experiment: Binding affinity against adenosine A1 receptor from rat brain.
T2 sequence (P25099 whole entry): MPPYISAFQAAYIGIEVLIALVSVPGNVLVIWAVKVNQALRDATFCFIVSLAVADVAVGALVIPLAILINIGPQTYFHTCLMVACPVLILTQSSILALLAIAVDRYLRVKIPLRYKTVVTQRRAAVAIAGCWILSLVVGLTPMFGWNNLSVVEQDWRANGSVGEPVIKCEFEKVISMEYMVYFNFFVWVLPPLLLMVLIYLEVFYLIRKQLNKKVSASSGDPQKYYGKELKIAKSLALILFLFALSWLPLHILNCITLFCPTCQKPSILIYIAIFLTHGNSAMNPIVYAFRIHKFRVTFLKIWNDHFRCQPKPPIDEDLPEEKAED

Adenosine receptor A3 = target: T3, Adenosine receptor A3 (Rattus norvegicus, UniProt P28647); experiment: Binding affinity against adenosine A3 receptor (rat) stably expressed in CHO cell membranes.; procedure, shortened: as §5
T3 sequence (P28647 whole entry): T1 sequence (whole entry)

[11] = target: T1, Adenosine receptor A3 (Rattus norvegicus); experiment: Ratio of the concentration (40 uM) effecting adenylyl cyclase and binding affinity against rat brain A3 receptors.; procedure, shortened: as §1
[12] = target: T1, Adenosine receptor A3 (Rattus norvegicus); settings: CHO
[13] = target: T1, Adenosine receptor A3 (Rattus norvegicus); settings: CHO; remark: listed apart in the source
[14] = target: T1, Adenosine receptor A3 (Rattus norvegicus); experiment: Ratio of the concentration (20 uM) effecting adenylyl cyclase and binding affinity against rat brain A3 receptors; procedure, shortened: as §1
[15] = target: T1, Adenosine receptor A3 (Rattus norvegicus); experiment: Ability to inhibit the adenylyl cyclase in CHO cells stably transfected with rat Adenosine A3 receptor at the concentration of 20(uM); assay type: cell-based; procedure, shortened: as §2
[16] = target: T4, Adenosine receptor A1 (Rattus norvegicus) (UniProt P25099); experiment: Inhibition of Adenosine A1 receptor from rat brain.; settings: concentration not given here; procedure, shortened: as §3
T4 sequence (whole entry): T2 sequence (P25099 whole entry)

[17] = target: T1, Adenosine receptor A3 (Rattus norvegicus); settings: CHO; remark: listed apart in the source
[18] = target: T1, Adenosine receptor A3 (Rattus norvegicus); experiment: Agonist elicited inhibition of adenylyl cyclase via rat Adenosine A3 receptor in transfected CHO cells and effect on IB-MECA was determined from dose response curves at the concentration of 100(uM); assay type: functional, cell-based; procedure, shortened: as §4

CS[C@H]1OC(n2cnc3c(N)ncnc32)[C@H](O)[C@@H]1O (stereo partly drawn)
Ratio [1]: 28
inhibition [2]: 19.7%

CNC(=O)[C@@H]1C[C@@H](OS(C)(=O)=O)[C@H](n2cnc3c(NCc4cccc(I)c4)nc(Cl)nc32)O1
Ratio [3]: 0.18
Ratio [4]: 5.8

CC(C)[Si]1(C(C)C)OC[C@H]2O[C@@H](n3cnc4c(NCc5cccc(I)c5)nc(Cl)nc43)[C@H](O)[C@@H]2O[Si](C(C)C)(C(C)C)O1
Ratio [3]: 5.1
Ratio [5]: 7.6
inhibition [6]: 8.7%
inhibition [7]: 18%
Ratio [4]: > 7

CCCCCC[C@@H]([C@@H](C)O)n1cnc2c(N)ncnc21
inhibition [7]: 60%
Effect [8]: 0
inhibition [9]: 57%
inhibition [10]: 5.9%

Cn1cnc2c(NCc3cccc(I)c3)ncnc21
Ratio [3]: 0.12
Ratio [4]: 0.046

N#CCCCn1cnc2c(NCc3cccc(I)c3)ncnc21
Ratio [3]: 0.032
Ratio [4]: 0.1

COc1nc(NCc2cccc(I)c2)c2ncn(C)c2n1
Ratio [3]: 0.027
Ratio [4]: 0.068

CC(O)[C@@H]1O[C@@H](n2cnc3c(N)ncnc32)[C@H](O)[C@@H]1O (stereo partly drawn)
Ratio [3]: < 1
Ki (Adenosine receptor A2a): 54.7 µM
Ki (Adenosine receptor A1): 150 µM
Ki (Adenosine receptor A3): 6 µM
inhibition [10]: 0%
Ratio [4]: < 1

OCCn1cnc2c(NCc3cccc(I)c3)ncnc21
Ratio [3]: 0.37
Ratio [4]: 0.24

CNC(=O)[C@H]1O[C@@H](n2cnc3c(NCc4cccc(I)c4)nc(Cl)nc32)[C@@H]2OC(=S)O[C@@H]21
Ratio [3]: 15
Ratio [5]: 8200
Ratio [4]: 71

CNC(=O)[C@@H]1C[C@@H](O)[C@H](n2cnc3c(NCc4cccc(I)c4)nc(Cl)nc32)O1
Ratio [11]: 1200
Ratio [3]: 31
Ratio [5]: 3000
inhibition [10]: 35.2%
Ratio [4]: 140

CNC(=O)[C@H]1C[C@@H](n2cnc3c(NCc4cccc(I)c4)ncnc32)[C@H](O)[C@@H]1O
Ratio [3]: 1.8
Ki (Adenosine receptor A1): 35.9 µM
inhibition [7]: 28.5%
Ki (Adenosine receptor A3): 19.5 µM
Ratio [4]: > 1

CN(C)c1nc(NCc2cccc(I)c2)c2ncn(C)c2n1
Ratio [3]: 0.099
Ratio [4]: 0.66

CNC(=O)[C@H]1O[C@@H](n2cnc3c(NCc4cccc(I)c4)ncnc32)[C@H](O)[C@@H]1O
Effect [12]: inactive
inhibition [6]: 44.4%
Effect [13]: inactive

CNC(=O)[C@@H]1CC[C@H](n2cnc3c(NCc4ccccc4)nc(Cl)nc32)O1
Ratio [11]: 1.3
Ratio [3]: 0.37
Effect [8]: 0
inhibition [10]: 7.5% and 10.8%
Ratio [4]: 7.1

Nc1nc(Cl)nc2c1ncn2[C@@H]1O[C@H](CO)[C@@H](O)[C@@H]1O
Ki (Adenosine receptor A1): 24.2 µM
Ki (Adenosine receptor A3): 14 µM
inhibition [10]: 16.1%

Cn1cnc2c(NCc3cccc(I)c3)nc(Sc3ccncc3)nc21
Ratio [3]: 0.0051
Ratio [4]: 0.07

CNC(=O)[C@@H]1C[C@@H](OC(C)=O)[C@H](n2cnc3c(NCc4cccc(I)c4)nc(Cl)nc32)O1
Ratio [3]: 12
Ratio [14]: 320
inhibition [15]: 12.7%
Ratio [4]: 250

O=C(O)Cn1cnc2c(NCc3cccc(I)c3)ncnc21
inhibition [7]: 9%
inhibition [16]: 17%

CNC(=O)[C@@H]1C[C@H](N)[C@H](n2cnc3c(NCc4cccc(I)c4)nc(Cl)nc32)O1
inhibition [7]: 2%

CNC(=O)C1OC(n2cnc3c(NC(=O)c4cccc(I)c4)nc(Cl)nc32)C(OC(=O)c2ccccc2)C1OC(=O)c1ccccc1 (stereo not drawn)
inhibition [7]: 7%
inhibition [9]: 55%
inhibition [16]: 21%

CNc1nc(NCc2cccc(I)c2)c2ncn(C)c2n1
Ratio [3]: 0.67
Ratio [4]: 3.7

Cn1cnc2c(NCc3cccc(I)c3)nc(Cl)nc21
Ratio [3]: 0.0088
Ratio [4]: 0.053

Cn1cnc2c(NCc3cccc(I)c3)nc(NN)nc21
Ratio [3]: 0.05
Ratio [4]: 0.18

Cn1cnc2c(NCc3cccc(I)c3)nc(N)nc21
Ratio [3]: 0.14
Ratio [4]: 0.08

CNC(=O)[C@@H]1C[C@H](N=[N+]=[N-])[C@H](n2cnc3c(NCc4cccc(I)c4)nc(Cl)nc32)O1
Ratio [3]: 0.067
Ratio [5]: 17
Ratio [14]: 3.3
inhibition [6]: 27.8%
inhibition [15]: 25.7% and 18%
Ratio [4]: 4.7

CNC(=O)[C@@H]1C[C@@H](F)[C@H](n2cnc3c(NCc4cccc(I)c4)nc(Cl)nc32)O1
Ratio [3]: 0.08
Ratio [5]: 5.6
Ki (Adenosine receptor A2a): 98 µM
Ki (Adenosine receptor A1): 1.42 µM
inhibition [6]: 11.2%
Ki (Adenosine receptor A3): 17.8 µM
Ratio [4]: 5.5

OC[C@@H](O)Cn1cnc2c(NCc3cccc(I)c3)ncnc21
Ratio [3]: 0.55
Ratio [4]: 0.76

Cn1cnc2c(NC3CCCC3)ncnc21
Ratio [3]: 0.00041
Ki (Adenosine receptor A2a): 11 µM
Ki (Adenosine receptor A3): 1330 µM
Ratio [4]: 0.0083

CSc1nc(NCc2cccc(I)c2)c2ncn(C[C@H](O)CO)c2n1
Ratio [11]: 4.6
Ratio [3]: 0.16
Effect [17]: 0
Ki (Adenosine receptor A2a): 78.9 µM
Ki (Adenosine receptor A1): 1.34 µM
Ki (Adenosine receptor A3): 8.59 µM
inhibition [10]: 5.5% and 7.3%
Ratio [4]: 9.2

CCn1cnc2c(NC3CCCC3)ncnc21
Ratio [3]: < 1
inhibition [9]: 30%
Ratio [4]: < 1

CSc1nc(NCc2cccc(I)c2)c2ncn(C)c2n1
Ratio [3]: 6.3
Ratio [5]: 330
inhibition [6]: 19.5%
Ratio [4]: 5.5
Effect [18]: 0
